This is an account of results in PubChem BioAssay.

Active and inactive are the calls of the source.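 The calls were made as follows, unless noted: active = fluorescence slope after compound addition differing from the mean of all tested samples at 99.7% confidence, mostly higher but some lower; inactive = the rest.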

Test [1] in a line: inhibitors of TNFa-induced NFkB p65 translocation, primary screen, imaging, HUVEC, MLSMR starter and 10KST1 sets (AID 438;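 active = inhibition above 20% together with a positive visual image hit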;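 also: compound added about 3h40 before a 20 min TNFalpha stimulation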;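 as to inhibition: signal is the nuclear over cytoplasmic p65 intensity ratio per well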). To be noted: HUVEC TNFa-induced p65 nuclear translocation; cell count: measured here: nuclei count (cytotoxicity indicator), at 2.08 µM; inhibition: at 2 µM, stronger effect = higher value, 0% TNFa-plus-vehicle, 100% no-TNFa wells.
Test [2] is described as follows: inhibitors of E-selectin induction by TNFa, primary screen, imaging, HUVEC, immunofluorescence, MLSMR starter and 10KST1 sets (AID 487;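 active = visually confirmed hit in the image check and inhibition above 20%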;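 as to inhibition: signal is fraction of cell area covered by stained E-selectin grains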;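 as to nuclei count: 100% = median nuclei count of all wells on the same plate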). To be noted: HUVEC TNFalpha-induced E-selectin immunofluorescence imaging, at 2 µM; inhibition: stronger effect = higher value; nuclei count: measured here: cell number, toxicity.
Test [3] is described as follows: DUSP6 inhibitors restoring Erk phosphorylation by chemical complementation, primary imaging in DUSP6-transfected HeLa (AID 609;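 active = compounds giving at least 50% inhibition in the cell-based MKP-3 phosphatase rescue imaging test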;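 as to inhibition: phospho-Erk level distribution per well compared with pooled transfected vehicle control wells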). The note with it: HeLa MKP-3 transfected, phospho-Erk imaging KS statistic, at 10 µM, cells stimulated with TPA for 15 min.
Test [4] addresses Dual specificity protein phosphatase 6 (Homo sapiens) (UniProt Q16828). The description is as above. The note with it: HeLa MKP-3 transfected, phospho-Erk imaging KS statistic; at 10 µM; stronger effect = higher value; cells stimulated with TPA for 15 min.
Test [5] deals with Voltage-gated potassium channel subunit beta-2 (Rattus norvegicus) (UniProt P62483). Nature of the test: KvBeta enzyme negative modulators, primary screen, biochemical, NADPH fluorescence (AID 622;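 active = fluorescence slope higher than the sample average by over 3 SD, cut at about -0.22 in these data, passing the limit was not always enough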;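 also: slope of raw intensity against log time taken from 70 to 1610 s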). The note with it: recombinant KvBeta, 4-cyanobenzaldehyde reduction, at 10 µM, stronger effect = higher value.
Test [6] has the same target. The test is described as follows: KvBeta positive modulators, primary screen, biochemical, NADPH fluorescence (AID 623;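 active = NADPH fluorescence slope more negative than the mean of all samples by about 3 SD, 99.7% confidence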;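 also: fluorescence intensity change per second fitted from 20 to 320 s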). The note with it: Recombinant KvBeta, NADPH fluorescence decrease slope, 10 min; at 10 µM; stronger effect = lower value.
For test [7], the target named is Muscarinic acetylcholine receptor M4 (Homo sapiens) (UniProt P08173). Nature of the test: compounds altering M4/GIRK thallium flux, either direction, primary screen, M4 allosteric agonist project, cell-based, HEK293 M4/GIRK, BTC-AM (AID 625).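 Also: thallium influx through GIRK channels coupled to M4 in HEK293 cells with BTC-AM dye.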 The note with it: at 10 µM, actives lie on both sides. The procedure, abridged: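 assay system = HEK293 cells with M4 receptor and GIRK channels | medium = pH 7.3 thallium assay buffer | doses = 10 µM final, single point | timing = cells overnight at 37 °C, BTC-AM loading 1 h, reads 2 min total | signal = BTC-AM fluorescence, 1 Hz kinetic reads | read-out = post-addition slope, 15–24 s, of baseline-normalized fluorescence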

Test [8] can be described thus: inhibitors of larval lipid processing in zebrafish, primary screen, whole organism, PED6 fluorescence, gall bladder and intestine (AID 686;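 active = a full or partial loss of lipid-probe fluorescence in the fish gall bladder, intestine or both, judged by eye; inactive = no fluorescence loss, or compound toxic to the fish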;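 also: larvae 5 to 7 days old with five fish per well; signal comes from phospholipase A2 cleavage of quenched PED6 carried via bile; overnight exposure to compound and PED6 before scoring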). To be noted: Zebrafish larvae PED6 lipid processing, fluorescence scoring; screened at 20 µM (by protocol). In a few lines: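 Also added: quenched phospholipase substrate PED6, 100 nM final, ingested by larvae; System: zebrafish larvae, 5-7 d; Quantity: 5 larvae per well; Compound: 20 µM single dose; Schedule: overnight compound and PED6 incubation; Read-out: visual per-well fluorescence inhibition score; Measured by: By-eye fluorescence microscopy; Medium: E3.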

Test [9] is described as follows: inhibitors of Chlamydomonas gravitaxis, primary screen, whole organism, Chlamydomonas reinhardtii, WT vs cilia-less mutant, absorbance, 96-well (AID 463189;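 active = inhibition at or above 50% relative to wild type and mutant plate controls; inactive = inhibition below 50%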;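 also: 0% = wild type cc124 cells in DMSO and 100% = ciliumless bld1 mutant cells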). To be noted: OD600 absorbance, 2 days, at 10 µM, stronger effect = higher value.
Setting [10] is: measured here: cell density z-score.
The mark [11] stands for this setting: measured here: nuclear c-Myc green intensity z-score.
[12] abbreviates: measured here: nuclear pErk red intensity z-score, stronger effect = higher value.

Sequence of Muscarinic acetylcholine receptor M4 (Homo sapiens) (P08173 whole entry, looked up): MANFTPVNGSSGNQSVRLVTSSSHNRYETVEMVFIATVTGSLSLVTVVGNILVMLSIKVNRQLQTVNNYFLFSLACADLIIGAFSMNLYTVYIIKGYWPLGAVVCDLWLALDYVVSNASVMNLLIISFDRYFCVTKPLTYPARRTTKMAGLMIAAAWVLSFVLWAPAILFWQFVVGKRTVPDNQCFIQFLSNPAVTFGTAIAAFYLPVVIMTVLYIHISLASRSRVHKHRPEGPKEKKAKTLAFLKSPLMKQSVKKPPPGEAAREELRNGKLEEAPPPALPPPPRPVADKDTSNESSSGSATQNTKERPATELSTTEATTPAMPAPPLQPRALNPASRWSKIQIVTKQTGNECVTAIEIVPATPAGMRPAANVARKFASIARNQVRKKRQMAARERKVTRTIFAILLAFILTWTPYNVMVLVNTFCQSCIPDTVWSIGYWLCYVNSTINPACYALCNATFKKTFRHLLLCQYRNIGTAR
Sequence of Dual specificity protein phosphatase 6 (Homo sapiens) (Q16828 whole entry, looked up): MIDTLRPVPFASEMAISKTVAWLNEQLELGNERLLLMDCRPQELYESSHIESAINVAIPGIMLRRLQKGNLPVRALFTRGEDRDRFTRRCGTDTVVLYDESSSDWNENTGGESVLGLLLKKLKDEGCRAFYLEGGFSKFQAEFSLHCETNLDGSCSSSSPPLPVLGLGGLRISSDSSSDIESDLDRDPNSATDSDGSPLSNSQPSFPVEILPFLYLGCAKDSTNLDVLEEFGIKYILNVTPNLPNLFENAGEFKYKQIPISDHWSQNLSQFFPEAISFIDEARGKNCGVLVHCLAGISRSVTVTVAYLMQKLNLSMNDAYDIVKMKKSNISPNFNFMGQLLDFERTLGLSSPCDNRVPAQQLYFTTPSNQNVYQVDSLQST
Sequence of Voltage-gated potassium channel subunit beta-2 (Rattus norvegicus) (P62483 whole entry, looked up): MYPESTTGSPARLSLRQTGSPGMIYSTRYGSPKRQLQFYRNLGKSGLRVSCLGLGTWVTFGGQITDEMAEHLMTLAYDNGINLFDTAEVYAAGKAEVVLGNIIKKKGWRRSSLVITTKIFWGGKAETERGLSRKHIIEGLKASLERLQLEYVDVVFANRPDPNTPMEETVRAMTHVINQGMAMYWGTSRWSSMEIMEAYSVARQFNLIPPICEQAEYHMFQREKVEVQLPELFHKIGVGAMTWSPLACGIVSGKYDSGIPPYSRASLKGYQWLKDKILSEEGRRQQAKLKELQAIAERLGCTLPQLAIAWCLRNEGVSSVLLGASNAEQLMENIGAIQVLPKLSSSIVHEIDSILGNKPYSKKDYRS

Regarding `N#Cc1ccc(-c2ccc(OCC(O)Cn3nnc4ccccc43)cc2)cc1` (stereo unspecified), in test [1], the cell count was 528. For the same compound, the inhibition in [1] was -15.6% (inactive); in test [2] it was -19.3% (inactive); in test [4], 5.42% (inactive); in [9], 52.4% (active). In addition, the nuclei count in test [2] came to 116%. Also, the z-score in test [3] (setting [10]) was -2.55; in test [3] (setting [11]) it was 0.882; in test [3] (setting [12]), 0.638. Moreover, the fluorescence slope was -0.422 (inactive) in [5] and 0.00426 (inactive) in test [7]. Further, the NADPH fluorescence slope in test [6] is -6e-06 (inactive). In addition, the compound was classed as inactive in test [8].

Take `COc1ccc(C(=O)c2oc3nc(C)cc(C)c3c2N)cc1`: the cell count in test [1] was 400. In addition, the inhibition is 3.1% (inactive) in test [1], 7.4% (inactive) in test [2], 19.4% (inactive) in [4] and 23.4% (inactive) in test [9]. This compound also gave a nuclei count in test [2] of 117%. For the same compound, the values for the z-score in test [3] (setting [10]), in [3] (setting [11]) and in [3] (setting [12]) were 1.15, -1.17 and -0.769, respectively. Further, the values for the fluorescence slope in test [5] and in test [7] were -0.379 (inactive) and 0.00438 (inactive), respectively. Further, in test [6], the NADPH fluorescence slope was -2e-05 (inactive). Further, in test [8], the compound was classed as inactive.

In the case of `COc1ccc(NC(=O)c2c(C)cc(=O)oc2C)c(OC)c1`, the cell count in [1] worked out at 631. Further, the inhibition in test [1] is 3.2% (inactive); in test [2], 11.9% (inactive); in test [4], -7.67% (inactive); in test [9], -7.06% (inactive). In test [2], this compound registered a nuclei count of 111%. The z-score in [3] (setting [10]) is 0.599; in test [3] (setting [11]) it was -0.258; in test [3] (setting [12]), 0.577. The fluorescence slope in test [5] is -0.454 (inactive); in test [7] it was 0.00518 (inactive). Besides, in test [6], the NADPH fluorescence slope is -3.9e-05 (inactive). Besides, the compound was called inactive in test [8].

In the case of `C=CCNc1nc(C)nc(OC)n1`, in test [1], the cell count is 634. For the same compound, the inhibition in test [1] is -0.1% (inactive); in test [2], 69.9% (active); in test [4] it was 14.7% (inactive); in test [9] it was -10.1% (inactive). In test [2], this compound displayed a nuclei count of 85.8%. Also, the z-score was -3.44 in test [3] (setting [10]), 2.82 in test [3] (setting [11]) and 1.07 in test [3] (setting [12]). Further, the fluorescence slope in test [5] was -0.481 (inactive); in test [7], 0.00536 (inactive). In addition, the NADPH fluorescence slope in test [6] is -4.7e-05 (inactive). Moreover, the outcome in test [8] was inactive.

In the case of `CCOc1ccc2nc(NC(NC(C)=O)(C(=O)OC)C(F)(F)F)sc2c1` (stereo unspecified), the cell count in [1] was 550. Further, the inhibition in test [1] is 1.9% (inactive); in test [2], -54.7% (inactive); in test [4], -4.59% (inactive); in test [9], 7.67% (inactive). In test [2], this compound yielded a nuclei count of 119%. Further, the z-score in test [3] (setting [10]) is -0.584; in test [3] (setting [11]) it was 0.796; in test [3] (setting [12]), 1.15. For the same compound, the fluorescence slope in [5] is -0.459 (inactive); in [7], 0.00553 (inactive). For the same compound, in test [6], the NADPH fluorescence slope is -0.000128 (inactive). In addition, in test [8], the compound was classed as inactive.

Consider `CN(C)CCCN(CCCNC(=O)/C=N/O)Cc1ccccc1`, for which, in test [1], the cell count is 652. Further, the inhibition is -10.5% (inactive) in [1], -38% (inactive) in [2], -2.09% (inactive) in test [4] and 8.7% (inactive) in test [9]. Besides, in [2], the nuclei count stood at 181%. Further, the z-score is -1.02 in [3] (setting [10]), -0.157 in test [3] (setting [11]) and 0.798 in test [3] (setting [12]). The fluorescence slope in test [5] is -0.495 (inactive); in test [7], 0.00839 (inactive). Also, the NADPH fluorescence slope in test [6] was -5.8e-05 (inactive). Moreover, the compound was classed as inactive in test [8].

For `Oc1oc(-c2ccco2)nc1C=Nc1cccc(Cl)c1`, the cell count in test [1] stood at 562. Besides, the inhibition in test [1] was 5.6% (inactive); in test [2], -19% (inactive); in test [4], -12.6% (inactive); in [9], -1.6% (inactive). Also, in test [2], the nuclei count came out at 131%. Besides, the z-score was -0.184 in [3] (setting [10]), -1.01 in [3] (setting [11]) and 0.105 in test [3] (setting [12]). Moreover, the fluorescence slope is -0.449 (inactive) in test [5] and 0.00392 (inactive) in test [7]. Moreover, the NADPH fluorescence slope in [6] was -0.000133 (inactive). The call in [8] was inactive.
